{"source": "ChEMBL document CHEMBL5120825", "about": "“The azulene scaffold from a medicinal chemist's perspective: Physicochemical and in vitro parameters relevant for drug discovery” (Eur J Med Chem, 2022)", "key": {"[1]": {"assay": "Octanol-water partition coefficient, logD of the compound at pH 2 by HPLC analysis", "type": "physicochemical", "conditions": "read-out: logD"}, "Cytochrome P450 2D6": {"target": "Cytochrome P450 2D6 (Homo sapiens, UniProt P10635)", "sequence (P10635 whole entry)": "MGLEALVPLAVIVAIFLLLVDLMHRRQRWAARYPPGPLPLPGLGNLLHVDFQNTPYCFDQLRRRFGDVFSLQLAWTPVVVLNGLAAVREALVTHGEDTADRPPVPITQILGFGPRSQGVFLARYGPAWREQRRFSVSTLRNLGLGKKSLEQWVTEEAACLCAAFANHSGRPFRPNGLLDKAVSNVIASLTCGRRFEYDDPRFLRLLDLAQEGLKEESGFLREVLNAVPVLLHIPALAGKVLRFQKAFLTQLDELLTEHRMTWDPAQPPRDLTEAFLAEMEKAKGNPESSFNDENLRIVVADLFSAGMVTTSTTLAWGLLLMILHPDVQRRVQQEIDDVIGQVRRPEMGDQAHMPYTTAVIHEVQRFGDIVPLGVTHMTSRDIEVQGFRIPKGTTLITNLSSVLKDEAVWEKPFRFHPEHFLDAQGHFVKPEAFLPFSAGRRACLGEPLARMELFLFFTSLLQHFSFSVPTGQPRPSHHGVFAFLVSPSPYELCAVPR", "assay": "Inhibition of CYP2D6 in human liver microsomes using dextromethorphan as substrate preincubated with compound followed by NADPH addition by LC-MS/MS analysis", "type": "ADME, Microsome"}, "[2]": {"assay": "Permeability of the compound at pH 7.4 by PAMPA assay", "type": "ADME", "conditions": "read-out: permeability"}, "[3]": {"assay": "Aqueous solubility of the compound at pH 2.2 incubated for 24 hrs under shaking condition by LC-UV analysis", "type": "physicochemical", "conditions": "aqueous medium", "in_short": "(§1)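 The highest concentration tested was 250 μM, so results are capped at that level. Values are reported in µg/ml.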"}, "Cytochrome P450 2C8": {"target": "T1, Cytochrome P450 2C8 (Homo sapiens, UniProt P10632)", "T1 sequence (P10632 whole entry)": "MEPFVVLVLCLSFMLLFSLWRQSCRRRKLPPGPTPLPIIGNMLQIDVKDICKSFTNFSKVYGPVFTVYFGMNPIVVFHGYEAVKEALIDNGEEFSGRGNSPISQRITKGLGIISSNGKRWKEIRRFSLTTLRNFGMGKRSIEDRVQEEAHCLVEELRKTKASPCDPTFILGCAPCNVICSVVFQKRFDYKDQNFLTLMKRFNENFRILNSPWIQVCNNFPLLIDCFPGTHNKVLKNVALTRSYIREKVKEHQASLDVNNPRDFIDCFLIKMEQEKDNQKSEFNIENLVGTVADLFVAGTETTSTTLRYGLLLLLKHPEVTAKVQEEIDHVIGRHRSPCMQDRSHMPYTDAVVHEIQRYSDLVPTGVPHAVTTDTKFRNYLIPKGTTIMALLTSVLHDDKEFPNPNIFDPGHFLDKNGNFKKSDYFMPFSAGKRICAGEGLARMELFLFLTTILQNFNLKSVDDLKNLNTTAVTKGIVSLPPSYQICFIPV", "assay": "Inhibition of CYP2C8 in human liver microsomes using amodiaquine as substrate preincubated with compound followed by NADPH addition by LC-MS/MS analysis", "type": "ADME, Microsome"}, "[4]": {"assay": "Aqueous solubility of the compound at pH 6.8 incubated for 24 hrs under shaking condition by LC-UV analysis", "type": "physicochemical", "conditions": "aqueous medium", "in_short": "as §1"}, "[5]": {"assay": "Octanol-water partition coefficient, logD of the compound at pH 11 by HPLC analysis", "type": "physicochemical", "conditions": "read-out: logD"}, "[6]": {"assay": "Metabolic stability in human liver microsomes assessed as hepatic blood flow at 1 uM preincubated with compound followed by NADPH addition by LC-MS/MS analysis", "type": "ADME, Microsome", "conditions": "read-out: QH"}, "[7]": {"assay": "Aqueous solubility of the compound at pH 4.5 incubated for 24 hrs under shaking condition by LC-UV analysis", "type": "physicochemical", "conditions": "aqueous medium", "in_short": "as §1"}, "[8]": {"assay": "Lipophilicity, logP of the compound", "type": "physicochemical", "conditions": "octanol/water; read-out: logP"}, "[9]": {"assay": "Photostability of the compound assessed as compound degradation administered as solid irradiated with sun light and measured after 7 days by HPLC analysis"}, "Cytochrome P450 2C9": {"target": "Cytochrome P450 2C9 (Homo sapiens, UniProt P11712)", "sequence (P11712 whole entry)": "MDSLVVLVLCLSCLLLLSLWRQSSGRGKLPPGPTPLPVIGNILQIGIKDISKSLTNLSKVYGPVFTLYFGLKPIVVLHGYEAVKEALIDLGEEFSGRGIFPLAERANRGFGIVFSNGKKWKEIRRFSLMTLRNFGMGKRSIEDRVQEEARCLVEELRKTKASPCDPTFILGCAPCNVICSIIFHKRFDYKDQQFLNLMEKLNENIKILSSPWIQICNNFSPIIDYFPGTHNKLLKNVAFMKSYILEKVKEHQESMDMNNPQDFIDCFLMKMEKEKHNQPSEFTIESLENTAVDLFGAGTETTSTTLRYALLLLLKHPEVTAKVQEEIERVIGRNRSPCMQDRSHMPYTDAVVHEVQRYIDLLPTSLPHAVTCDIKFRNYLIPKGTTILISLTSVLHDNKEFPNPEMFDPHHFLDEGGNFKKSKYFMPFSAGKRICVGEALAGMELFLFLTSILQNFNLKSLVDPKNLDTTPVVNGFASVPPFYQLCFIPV", "assay": "Inhibition of CYP2C9 in human liver microsomes using diclofenac as substrate preincubated with compound followed by NADPH addition by LC-MS/MS analysis", "type": "ADME, Microsome"}, "Cytochrome P450 3A4": {"target": "Cytochrome P450 3A4 (Homo sapiens, UniProt P08684)", "sequence (P08684 whole entry)": "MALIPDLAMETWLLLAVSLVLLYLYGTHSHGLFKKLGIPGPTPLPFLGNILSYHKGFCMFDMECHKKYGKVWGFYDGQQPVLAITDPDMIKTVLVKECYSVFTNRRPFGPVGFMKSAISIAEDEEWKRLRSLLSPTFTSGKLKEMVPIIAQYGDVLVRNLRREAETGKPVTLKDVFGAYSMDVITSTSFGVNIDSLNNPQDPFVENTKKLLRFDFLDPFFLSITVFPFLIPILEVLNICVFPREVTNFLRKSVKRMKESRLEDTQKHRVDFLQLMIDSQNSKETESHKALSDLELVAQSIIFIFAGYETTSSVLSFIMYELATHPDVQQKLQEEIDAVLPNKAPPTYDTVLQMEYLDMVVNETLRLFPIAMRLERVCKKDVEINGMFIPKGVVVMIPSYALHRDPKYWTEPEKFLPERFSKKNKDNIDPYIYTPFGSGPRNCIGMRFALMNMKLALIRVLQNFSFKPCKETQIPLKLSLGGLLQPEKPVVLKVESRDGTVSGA", "assay": "Inhibition of CYP3A4 in human liver microsomes using midazolam as substrate preincubated with compound followed by NADPH addition by LC-MS/MS analysis", "type": "ADME, Microsome"}, "[10]": {"assay": "Photostability of the compound at pH 7.2 assessed as compound degradation administered as solution irradiated with sun light and measured after 7 days by HPLC analysis", "type": "physicochemical", "conditions": "time 7 day, read-out: Drug degradation", "in_short": "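Compound in solution was kept for 7 days under \"mild\" light-stress conditions, with no pH adjustment. The pH listed for each compound is the solution's own intrinsic pH. Result is % degradation of parent.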"}, "Cytochrome P450 2C19": {"target": "Cytochrome P450 2C19 (Homo sapiens, UniProt P33261)", "sequence (P33261 whole entry)": "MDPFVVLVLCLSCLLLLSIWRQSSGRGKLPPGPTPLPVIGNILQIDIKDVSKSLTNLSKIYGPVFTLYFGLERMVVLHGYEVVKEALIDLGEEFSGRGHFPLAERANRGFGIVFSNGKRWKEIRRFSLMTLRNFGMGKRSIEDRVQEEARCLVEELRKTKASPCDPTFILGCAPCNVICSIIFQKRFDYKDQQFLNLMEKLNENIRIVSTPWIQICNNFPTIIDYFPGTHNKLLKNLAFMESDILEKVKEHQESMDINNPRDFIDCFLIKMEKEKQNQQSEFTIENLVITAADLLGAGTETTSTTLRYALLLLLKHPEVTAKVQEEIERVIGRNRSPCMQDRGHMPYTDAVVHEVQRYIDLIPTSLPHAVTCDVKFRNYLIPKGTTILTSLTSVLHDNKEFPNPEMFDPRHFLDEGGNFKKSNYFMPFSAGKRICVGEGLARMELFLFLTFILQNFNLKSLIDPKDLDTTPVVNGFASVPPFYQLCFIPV", "assay": "Inhibition of CYP2C19 in human liver microsomes using mephenytoin as substrate preincubated with compound followed by NADPH addition by LC-MS/MS analysis", "type": "ADME, Microsome"}}, "data": [{"smiles": "CN1CCN(C(=O)c2ccc3ccc(C(=O)c4ccccc4)c-3cc2)CC1", "values": [{"measurement": "logD", "setting": "[1]", "result": 1.2}, {"measurement": "IC50", "setting": "Cytochrome P450 2D6", "result": "> 50", "unit": "µM"}, {"measurement": "Papp", "setting": "[2]", "result": 84, "unit": "nm/s"}, {"measurement": "solubility thermodynamic at 24 h", "setting": "[3]", "result": "> 0.09", "unit": "mg/mL"}, {"measurement": "IC50", "setting": "Cytochrome P450 2C8", "result": "> 50", "unit": "µM"}, {"measurement": "solubility thermodynamic at 24 h", "setting": "[4]", "result": "> 0.073", "unit": "mg/mL"}, {"measurement": "logD", "setting": "[5]", "result": 1.2}, {"measurement": "hepatic extraction ratio at 1 µM", "setting": "[6]", "result": 0.48}, {"measurement": "solubility thermodynamic at 24 h", "setting": "[7]", "result": 0.067, "unit": "mg/mL"}, {"measurement": "logP", "setting": "[8]", "result": 3}, {"measurement": "degraded at 168 h", "setting": "[9]", "result": "< 0.5", "unit": "%"}, {"measurement": "IC50", "setting": "Cytochrome P450 2C9", "result": 39, "unit": "µM"}, {"measurement": "IC50", "setting": "Cytochrome P450 3A4", "result": "> 50", "unit": "µM"}, {"measurement": "degraded at 168 h", "setting": "[10]", "result": "< 0.5", "unit": "%"}, {"measurement": "IC50", "setting": "Cytochrome P450 2C19", "result": "> 50", "unit": "µM"}]}]}
